CSC inhib: blocks cancer stem cells | cancer stem cell-like cells viability, luminescence | inhibition, % at 7.5 µM | actives 1.1% (n = 300,000); in the data active = inhibition above about 75%; inconclusive = no clear call, values can overlap the other calls; tested in HMLE shEcad cells
Beta apoptosis: blocks beta cell apoptosis; INS-1E cytokine-induced death, ATP luminescence, 48 h; percent of positive-control rescue, neutral wells zero; protection from apoptosis, % (test concentration not listed); actives 0.8% (n = 300,000);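 active = Every replicate reaches about 75%, or at least half do and their mean reaches it too, limit read from the data; inconclusive = At least half of replicates reach the limit but their mean does not; inactive = Under half of replicates reach the limit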;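 note: 0% = cytokine-treated negative control wells and 100% = positive control rescue; higher means more ATP so stronger rescue from cytokine killing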
MC4R ag barr: agonists of human melanocortin 4 receptor (MC4R) beta-arrestin | U2OS MC4R beta-arrestin complementation, luminescence; percent of melanotan II response, DMSO zero | P32245 | activation, % at 8.9 µM | actives 0.98% (n = 360,000);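 active = activation above a per-plate cutoff, the mean activation of sample wells on that plate plus 3 SD, cut at about 8% in these data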
Target sequence (P32245 whole entry, looked up): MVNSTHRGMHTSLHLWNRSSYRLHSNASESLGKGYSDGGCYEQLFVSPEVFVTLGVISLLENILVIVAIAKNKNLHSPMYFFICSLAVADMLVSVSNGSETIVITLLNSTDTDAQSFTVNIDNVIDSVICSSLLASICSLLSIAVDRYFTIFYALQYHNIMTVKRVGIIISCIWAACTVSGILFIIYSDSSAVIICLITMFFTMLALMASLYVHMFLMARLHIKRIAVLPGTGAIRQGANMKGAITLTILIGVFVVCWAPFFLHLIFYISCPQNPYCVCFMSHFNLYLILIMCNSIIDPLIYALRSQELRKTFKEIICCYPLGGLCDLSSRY
TMEM16A act: activators or potentiators of mouse TMEM16A chloride channel | Q8BHY3 | HEK293 TMEM16A/YFP-H148Q/I152L, iodide quench fluorescence; active compounds read low | B-score at 10 µM | actives 0.3% (n = 340,000) | AID 623877;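 active = fluorescence-ratio B-score plate-corrected deviation score at least 3 library SD below zero, with starting fluorescence score within 5 deviations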;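 note: channel opened by trigger with iodide after compound preincubation; score built on the fluorescence ratio of max minus min over baseline; more negative score means more quench and so TMEM16A activation or potentiation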
MC4R antag cAMP: blocks human MC4R cAMP signaling | AID 540295 | MC4R-expressing cells, MTII-stimulated cAMP, LANCE TR-FRET | P32245 | inhibition, % at 6.5 µM | actives 0.48% (n = 360,000);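 active = inhibition above its plate's cutoff, the mean of tested wells on that plate plus 3 SD, cut at about 29% in these data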;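 note: 0% = Melanotan II alone and 100% = Melanotan II plus saturating MCL0020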
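Test system: U2OS cells stably expressing human melanocortin 4 receptor (MC4R); also added: Melanotan II challenge; compound: 6.5 µM single dose; timing: 30-min compound preincubation, 1-h Melanotan II challenge, 1-h detection, room temperature; signal: Eu-cAMP/anti-cAMP TR-FRET, emission 671 nm; repeats: one well per compound, no replicates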
TMEM16A inh: inhibitors of mouse TMEM16A calcium-activated chloride channel; Q8BHY3; HEK293 TMEM16A/YFP iodide influx fluorescence, ionomycin; actives 1.2% (n = 310,000); AID 588511; normalized B-score (activity score, 25-100; higher = stronger inhibition) at 10 µM;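 active = ratio plate-corrected score three or more library SD toward inhibition, starting fluorescence score within five deviations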;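 note: score derived from kinetic fluorescence span divided by baseline fluorescence per well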
cAMP nonselect: U2OS forskolin cAMP inhibition counter-screen; shares compounds with MC4R antag cAMP; parental U2OS, LANCE TR-FRET; inhibition, % at 6.5 µM; actives 26% (n = 1,600);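 active = mean inhibition over triplicates above the low-control well mean plus 3 SD, set per campaign, cut at about 13% in these data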;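 note: signal is single emission at 671 nm which falls as cellular cAMP rises; 0% = forskolin-stimulated wells and 100% = buffer without forskolin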
MC4R antag conf: human MC4R cAMP antagonism confirmation; actives 27% (n = 1,600); MC4R-expressing cells, MTII-stimulated cAMP, TR-FRET; inhibition, % at 6.5 µM; AID 602195; shares compounds with MC4R antag cAMP; in the data active = inhibition above about 29%;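 note: 0% = agonist stimulated wells alone and 100% = agonist stimulated wells plus saturating reference antagonist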
* marks the source's active call; other numbers are inactive results; i = inactive; u = inconclusive; x = no result given. The list is not random: actives were taken first. Their share in the collection is about 3.8%.

SMILES	CSC inhib	Beta apoptosis	MC4R ag barr	TMEM16A act	MC4R antag cAMP	TMEM16A inh	cAMP nonselect	MC4R antag conf
CC[N+]1(C)CCC(O)(c2ccc(OC)cc2)C(C(=O)c2ccc(OC)cc2)C1 (stereo unspecified)	x	x	-4	i	29*	x	17*	17
O=C(c1ccc([N+](=O)[O-])cc1)N(Cc1ccc(Br)cc1)N1C(=O)CCCC1=O	-7	-3	9.1*	i	44*	i	17*	12
Cc1cccnc1NC(=O)CN1C(=O)c2ccccc2S1(=O)=O	-5	-8	-3	i	2	i	x	x
C=C1CCN([C@@H](Cc2ccccc2)C(=O)NC2CCN(Cc3ccccc3)CC2)S(=O)(=O)c2ccccc21	-2	3	-2	i	2	i	x	x
c1ccc(COc2ccc(-c3cc4nc(NCCN5CCOCC5)ccn4n3)cc2)cc1	x	x	2	x	33*	x	3	20
C/C(COc1ccccc1)=N\NC(=O)c1nnn(-c2nonc2N)c1CSc1ccc(C)cc1	x	x	-1	x	-8	x	x	x
CCOC(=O)N1CCC(N2C(=O)c3ccc(C(=O)O)cc3C2=O)CC1	2	-2	0	i	10	i	x	x
CC(C)NC(=O)C1CCN(C(=O)c2cc3sccc3n2Cc2ccc(F)cc2)CC1	8	26	1	i	32*	i	2	6
CCc1ccc(C(C(=O)NCc2ccc(F)cc2)N(C(=O)c2csnn2)C2CC2)cc1 (stereo unspecified)	-12	-4	2	i	29*	i	3	3
CCc1ccc(OCC(=O)Nc2ccncc2)cc1	9	-2	1	i	9	i	x	x
CC(C)C1C(c2ccccc2)N(C)C(c2ccccc2)CC1(O)c1ccccc1 (stereo unspecified)	131*	45	2	i	29*	i	3	26
Cn1c(SCC(=O)Nc2ccccc2Br)nnc1-c1cnccn1	-8	-1	1	i	1	i	x	x
O=C(COC(=O)CNS(=O)(=O)c1ccc(F)c(F)c1F)Nc1ccc(OC(F)F)cc1	-4	-2	-3	i	29*	i	9	18
CC1(C)NC(=O)N(CC(O)COc2ccccc2C(=O)Nc2ccccc2)C1=O (stereo unspecified)	-6	-1	-1	i	1	i	x	x
Cc1nn(Cc2c(F)c(F)c(F)c(F)c2F)c(C)c1NC(=O)c1nn(C)c(C)c1Br	-8	3	-3	i	7	i	x	x
COc1cc(C2=CCN(C(C)=O)CC2)ccc1OC(C)=O	-13	2	0	i	1	i	x	x
Brc1ccc(-c2nn3c(-c4ccco4)nnc3s2)o1	-5	4	-3	i	45*	i	26*	39*
CCN(CC)C(=O)CCCc1c[nH]c2ccccc12	-14	-5	1	i	32*	i	1	-11
COc1ccc([C@H]2C[C@@H](O)[C@H](n3cc(COC(=O)c4ccccc4)nn3)CN2C(=O)c2cccs2)cc1	x	x	-1	x	4	x	x	x
Cn1ccsc1=NC(=O)c1ccc(Cl)c([N+](=O)[O-])c1	7	0	0	i	35*	i	4	-1
COC(=O)COc1ccc(S(=O)(=O)N2CCN(c3ccccc3)CC2)cc1	-5	-11	-2	i	50*	i	14*	28
Cc1cc2c(cc1C)C(=O)C(Br)=C(N)C2=O	x	x	-1	i	-18	x	x	x
Cc1ccc(C(=O)Nc2ccc3c(c2)CCC3)o1	11	8	-1	i	6	i	x	x
COCCN1C[C@@H](CO)O[C@@H](n2cnc3c(N4CCCC4)ncnc32)C1	x	x	0	x	0	x	x	x
Cc1ccc2[nH]c3c(=S)nc[nH]c3c2c1	12	-4	-2	i	48*	i	13	11
SMILES	CSC inhib	Beta apoptosis	MC4R ag barr	TMEM16A act	MC4R antag cAMP	TMEM16A inh	cAMP nonselect	MC4R antag conf
COc1ccc(C(C)=O)cc1CSc1nc2ccccc2c(=O)n1-c1cccc(C)c1	13	24	-1	i	9	i	x	x
O=C(NC(=S)Nc1cc(S(=O)(=O)N2CCOCC2)ccc1N1CCOCC1)c1ccco1	2	2	-4	i	37*	i	1	-7
Cc1cc(NC(=O)COc2ccccc2C(N)=O)no1	-18	2	-2	i	-3	x	x	x
COc1ccc(-n2c(=S)[nH]c3sc(-c4ccccc4)cc3c2=O)c(OC)c1	-2	6	-4	i	33*	i	15*	15
CC1=NNC(=O)/C1=C\c1cn(-c2ccccc2)nc1-c1ccccc1	70	109*	-4	i	51*	i	26*	57*
COc1ccc(-c2cc3cc(-c4cc(OC)c(OC)c(OC)c4)ccc3o2)cc1	-3	-1	-1	i	0	x	x	x
COc1ccc(C(=O)/C=C/C(=O)N(CC(=O)NC2CCCCC2)Cc2cccs2)c(O)c1	76*	39	-6	i	32*	i	10	23
C/C(CC(=O)Nc1cc(C)ccn1)=N\NC(=O)c1cccc(C)c1O	73	71	0	i	4	i	x	x
O=C(Cn1ncc(Cl)c(Cl)c1=O)NC(=O)NC1CCCCC1	u	-4	-1	i	38*	x	36*	67*
CS(=O)(=O)c1ccc(C(=O)OCC(=O)NC23CC4CC(CC(C4)C2)C3)cc1[N+](=O)[O-]	155*	-44	-4	i	50*	i	4	62*
CCC(Sc1nc2ccsc2c(=O)n1Cc1ccc(C(=O)O)cc1)C(=O)Nc1cc(Cl)ccc1C (stereo unspecified)	x	x	-2	x	37*	x	1	2
CN(C(=O)CN(C)S(=O)(=O)c1ccc(F)cc1)c1c(N)n(Cc2ccccc2)c(=O)[nH]c1=O	12	-4	2	i	6	i	x	x
CCc1nc(SCC(=O)Nc2nc3c(s2)CCCC3)c2ccccc2n1	x	-11	2	i	33*	i	17*	47*
CCC(C)Sc1cc(-c2nc3ccc(C)cn3c2NCc2ccccc2)ccc1OC (stereo unspecified)	-29	x	-3	i	47*	i	27*	78*
C[C@H]1CN(S(=O)C(C)(C)C)[C@@H](CCO)/C1=C\CCO (stereo partly specified)	x	x	0	x	1	x	x	x
Cc1cc(Cl)ccc1C(=O)C1CCCN(C(=O)c2cccc(N3CCCC3=O)c2)C1 (stereo unspecified)	20	-3	-2	i	-2	i	x	x
